# Reference: ChEMBL document CHEMBL2321753, “Synthesis and biological evaluation of radioiodinated quinacrine-based derivatives for SPECT imaging of Aβ plaques” (Eur J Med Chem, 2013)
# Legend:
# [1] = target: Amyloid-beta precursor protein (Homo sapiens, UniProt P05067); assay: Displacement of [125I]IMPY from amyloid beta (1 to 42) (unknown origin) after 3 hrs by gamma counting
# Outline: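 Filtered through GF/B filters and bound radioactivity gamma-counted. IC50 from displacement curves of three independent experiments; Ki calculated with the Cheng–Prusoff equation.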
# Liver [2] = assay: Biodistribution in ddY mouse liver at 0.1 to 0.4 uCi, iv after 2 mins by gamma counting; type: ADME, organism-based; conditions: in vivo
# Outline: (§1)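 [125I]ligand (0.1–0.4 µCi) in 100 µL PBS (pH 7.4) containing 30 µL DMSO, injected into the tail vein of ddY mice (5 weeks, 22–25 g). Mice sacrificed at 2, 10, 30 and 60 min. Organs removed, weighed and gamma-counted. Values are % injected dose per gram, except stomach as % dose per organ. Mean (SD) of 3–6 mice per time point.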
# Lung [3] = assay: Biodistribution in ddY mouse lung at 0.1 to 0.4 uCi, iv after 30 mins by gamma counting; type: ADME, organism-based; conditions: in vivo, 0.5 h; outline: as §1
# Pancreas [4] = assay: Biodistribution in ddY mouse pancreas at 0.1 to 0.4 uCi, iv after 10 mins by gamma counting; type: ADME, organism-based; conditions: in vivo; outline: as §1
# Intestine [5] = assay: Biodistribution in ddY mouse intestine at 0.1 to 0.4 uCi, iv after 2 mins by gamma counting; type: ADME, organism-based; conditions: in vivo; outline: as §1
# Kidney [6] = assay: Biodistribution in ddY mouse kidney at 0.1 to 0.4 uCi, iv after 30 mins by gamma counting; type: ADME, organism-based; conditions: in vivo, 0.5 h; outline: as §1
# Pancreas [7] = assay: Biodistribution in ddY mouse pancreas at 0.1 to 0.4 uCi, iv after 2 mins by gamma counting; type: ADME, organism-based; conditions: in vivo; outline: as §1
# Heart [8] = assay: Biodistribution in ddY mouse heart at 0.1 to 0.4 uCi, iv after 30 mins by gamma counting; type: ADME, organism-based; conditions: in vivo, 0.5 h; outline: as §1
# Spleen [9] = assay: Biodistribution in ddY mouse spleen at 0.1 to 0.4 uCi, iv after 2 mins by gamma counting; type: ADME, organism-based; conditions: in vivo; outline: as §1
# Stomach [10] = assay: Biodistribution in ddY mouse stomach assessed per organ at 0.1 to 0.4 uCi, iv after 30 mins by gamma counting; type: ADME, organism-based; conditions: in vivo, 0.5 h; outline: as §1
# Heart [11] = assay: Biodistribution in ddY mouse heart at 0.1 to 0.4 uCi, iv after 60 mins by gamma counting; type: ADME, organism-based; conditions: in vivo, 1 h; outline: as §1
# [12] = n-octanol-sodium phosphate buffer partition co-efficient, log D of the compound at pH 7.4 by shake flask method; type: physicochemical
# Outline: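 Shake-flask partition between n-octanol and sodium phosphate buffer, pH 7.4, shaken 10 min at room temperature, then centrifuged. Weighed 0.5 mL samples of each layer counted. log D from the ratio of cpm per gram of octanol to cpm per gram of buffer; n = 3.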
# Liver [13] = assay: Biodistribution in ddY mouse liver at 0.1 to 0.4 uCi, iv after 10 mins by gamma counting; type: ADME, organism-based; conditions: in vivo; outline: as §1
# Kidney [14] = assay: Biodistribution in ddY mouse kidney at 0.1 to 0.4 uCi, iv after 10 mins by gamma counting; type: ADME, organism-based; conditions: in vivo; outline: as §1
# Spleen [15] = assay: Biodistribution in ddY mouse spleen at 0.1 to 0.4 uCi, iv after 60 mins by gamma counting; type: ADME, organism-based; conditions: in vivo, 1 h; outline: as §1
# Brain [16] = assay: Biodistribution in ddY mouse brain at 0.1 to 0.4 uCi, iv after 60 mins by gamma counting; type: ADME, organism-based; conditions: in vivo, 1 h; outline: as §1
# Liver [17] = assay: Biodistribution in ddY mouse liver at 0.1 to 0.4 uCi, iv after 30 mins by gamma counting; type: ADME, organism-based; conditions: in vivo, 0.5 h; outline: as §1
# Spleen [18] = assay: Biodistribution in ddY mouse spleen at 0.1 to 0.4 uCi, iv after 10 mins by gamma counting; type: ADME, organism-based; conditions: in vivo; outline: as §1
# Heart [19] = assay: Biodistribution in ddY mouse heart at 0.1 to 0.4 uCi, iv after 10 mins by gamma counting; type: ADME, organism-based; conditions: in vivo; outline: as §1
# Lung [20] = assay: Biodistribution in ddY mouse lung at 0.1 to 0.4 uCi, iv after 2 mins by gamma counting; type: ADME, organism-based; conditions: in vivo; outline: as §1
# Intestine [21] = assay: Biodistribution in ddY mouse intestine at 0.1 to 0.4 uCi, iv after 10 mins by gamma counting; type: ADME, organism-based; conditions: in vivo; outline: as §1
# Heart [22] = assay: Biodistribution in ddY mouse heart at 0.1 to 0.4 uCi, iv after 2 mins by gamma counting; type: ADME, organism-based; conditions: in vivo; outline: as §1
# Lung [23] = assay: Biodistribution in ddY mouse lung at 0.1 to 0.4 uCi, iv after 60 mins by gamma counting; type: ADME, organism-based; conditions: in vivo, 1 h; outline: as §1
# Spleen [24] = assay: Biodistribution in ddY mouse spleen at 0.1 to 0.4 uCi, iv after 30 mins by gamma counting; type: ADME, organism-based; conditions: in vivo, 0.5 h; outline: as §1
# Kidney [25] = assay: Biodistribution in ddY mouse kidney at 0.1 to 0.4 uCi, iv after 2 mins by gamma counting; type: ADME, organism-based; conditions: in vivo; outline: as §1
# Brain [26] = assay: Biodistribution in ddY mouse brain at 0.1 to 0.4 uCi, iv after 2 mins by gamma counting; type: ADME, organism-based; conditions: in vivo; outline: as §1
# Brain [27] = assay: Biodistribution in ddY mouse brain at 0.1 to 0.4 uCi, iv after 30 mins by gamma counting; type: ADME, organism-based; conditions: in vivo, 0.5 h; outline: as §1
# Intestine [28] = assay: Biodistribution in ddY mouse intestine at 0.1 to 0.4 uCi, iv after 60 mins by gamma counting; type: ADME, organism-based; conditions: in vivo, 1 h; outline: as §1
# Blood [29] = assay: Biodistribution in ddY mouse blood at 0.1 to 0.4 uCi, iv after 10 mins by gamma counting; type: ADME, organism-based; conditions: in vivo; outline: as §1
# Pancreas [30] = assay: Biodistribution in ddY mouse pancreas at 0.1 to 0.4 uCi, iv after 30 mins by gamma counting; type: ADME, organism-based; conditions: in vivo, 0.5 h; outline: as §1
# Stomach [31] = assay: Biodistribution in ddY mouse stomach assessed per organ at 0.1 to 0.4 uCi, iv after 60 mins by gamma counting; type: ADME, organism-based; conditions: in vivo, 1 h; outline: as §1
# Intestine [32] = assay: Biodistribution in ddY mouse intestine at 0.1 to 0.4 uCi, iv after 30 mins by gamma counting; type: ADME, organism-based; conditions: in vivo, 0.5 h; outline: as §1
# Liver [33] = assay: Biodistribution in ddY mouse liver at 0.1 to 0.4 uCi, iv after 60 mins by gamma counting; type: ADME, organism-based; conditions: in vivo, 1 h; outline: as §1
# Blood [34] = assay: Biodistribution in ddY mouse blood at 0.1 to 0.4 uCi, iv after 2 mins by gamma counting; type: ADME, organism-based; conditions: in vivo; outline: as §1
# Brain [35] = assay: Biodistribution in ddY mouse brain at 0.1 to 0.4 uCi, iv after 10 mins by gamma counting; type: ADME, organism-based; conditions: in vivo; outline: as §1
# Blood [36] = assay: Biodistribution in ddY mouse blood at 0.1 to 0.4 uCi, iv after 30 mins by gamma counting; type: ADME, organism-based; conditions: in vivo, 0.5 h; outline: as §1
# Blood [37] = assay: Biodistribution in ddY mouse blood at 0.1 to 0.4 uCi, iv after 60 mins by gamma counting; type: ADME, organism-based; conditions: in vivo, 1 h; outline: as §1
# Pancreas [38] = assay: Biodistribution in ddY mouse pancreas at 0.1 to 0.4 uCi, iv after 60 mins by gamma counting; type: ADME, organism-based; conditions: in vivo, 1 h; outline: as §1
# Lung [39] = assay: Biodistribution in ddY mouse lung at 0.1 to 0.4 uCi, iv after 10 mins by gamma counting; type: ADME, organism-based; conditions: in vivo; outline: as §1
# Stomach [40] = assay: Biodistribution in ddY mouse stomach assessed per organ at 0.1 to 0.4 uCi, iv after 2 mins by gamma counting; type: ADME, organism-based; conditions: in vivo; outline: as §1
# Stomach [41] = assay: Biodistribution in ddY mouse stomach assessed per organ at 0.1 to 0.4 uCi, iv after 10 mins by gamma counting; type: ADME, organism-based; conditions: in vivo; outline: as §1
# Kidney [42] = assay: Biodistribution in ddY mouse kidney at 0.1 to 0.4 uCi, iv after 60 mins by gamma counting; type: ADME, organism-based; conditions: in vivo, 1 h; outline: as §1
# Chain of Amyloid-beta precursor protein (P05067 whole entry): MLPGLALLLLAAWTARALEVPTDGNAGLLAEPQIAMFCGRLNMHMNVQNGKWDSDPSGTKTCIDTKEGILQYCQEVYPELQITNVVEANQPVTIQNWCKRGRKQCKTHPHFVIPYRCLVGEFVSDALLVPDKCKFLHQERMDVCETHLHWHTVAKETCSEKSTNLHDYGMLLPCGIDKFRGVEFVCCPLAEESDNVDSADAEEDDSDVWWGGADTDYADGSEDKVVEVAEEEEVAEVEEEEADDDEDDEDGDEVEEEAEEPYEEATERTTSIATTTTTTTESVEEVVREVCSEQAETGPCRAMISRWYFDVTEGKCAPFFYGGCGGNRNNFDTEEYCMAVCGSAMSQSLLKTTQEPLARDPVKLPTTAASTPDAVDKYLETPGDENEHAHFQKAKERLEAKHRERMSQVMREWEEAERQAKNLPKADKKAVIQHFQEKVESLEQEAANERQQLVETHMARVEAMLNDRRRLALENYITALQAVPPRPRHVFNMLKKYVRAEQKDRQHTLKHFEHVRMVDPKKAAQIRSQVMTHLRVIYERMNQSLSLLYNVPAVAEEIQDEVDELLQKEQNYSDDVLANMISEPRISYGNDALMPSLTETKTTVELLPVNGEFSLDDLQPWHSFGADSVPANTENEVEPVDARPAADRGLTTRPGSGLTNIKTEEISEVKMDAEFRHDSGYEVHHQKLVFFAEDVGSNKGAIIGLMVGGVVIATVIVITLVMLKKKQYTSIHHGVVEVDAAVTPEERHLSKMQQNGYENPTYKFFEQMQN
smiles,measurement,setting,value
COc1ccc2nc3cc(I)ccc3c(N)c2c1,Ki,[1],83.5 nM
CNc1c2ccc(I)cc2nc2ccc(OC)cc12,Ki,[1],13.8 nM
COc1ccc2nc3cc(I)ccc3c(OC)c2c1,Ki,[1],28.9 nM
COc1ccc2nc3cc([125I])ccc3c(N)c2c1,Drug uptake,Liver [2],6.24 % ID/g
same,Drug uptake,Lung [3],5.04 % ID/g
same,Drug uptake,Pancreas [4],11.52 % ID/g
same,Drug uptake,Intestine [5],1.86 % ID/g
same,Drug uptake,Kidney [6],12.64 % ID/g
same,Drug uptake,Pancreas [7],4.34 % ID/g
same,Drug uptake,Heart [8],2.26 % ID/g
same,Drug uptake,Spleen [9],4.7 % ID/g
same,Drug uptake,Stomach [10],6.66 %ID
same,Drug uptake,Heart [11],0.49 % ID/g
same,logD,[12],2.13
same,Drug uptake,Liver [13],14.79 % ID/g
same,Drug uptake,Kidney [14],22.51 % ID/g
same,Drug uptake,Spleen [15],3.28 % ID/g
same,Drug uptake,Brain [16],0.19 % ID/g
same,Drug uptake,Liver [17],8.4 % ID/g
same,Drug uptake,Spleen [18],14.65 % ID/g
same,Drug uptake,Heart [19],4.57 % ID/g
same,Drug uptake,Lung [20],9.91 % ID/g
same,Drug uptake,Intestine [21],14.19 % ID/g
same,Drug uptake,Heart [22],4.46 % ID/g
same,Drug uptake,Lung [23],1.4 % ID/g
same,Drug uptake,Spleen [24],10.6 % ID/g
same,Drug uptake,Kidney [25],9.81 % ID/g
same,Drug uptake,Brain [26],1.35 % ID/g
same,Drug uptake,Brain [27],1.27 % ID/g
same,Drug uptake,Intestine [28],11.2 % ID/g
same,Drug uptake,Blood [29],2.09 % ID/g
same,Drug uptake,Pancreas [30],4.98 % ID/g
same,Drug uptake,Stomach [31],1.74 %ID
same,Drug uptake,Intestine [32],17.49 % ID/g
same,Drug uptake,Liver [33],2.84 % ID/g
same,Drug uptake,Blood [34],1.15 % ID/g
same,Drug uptake,Brain [35],3.16 % ID/g
same,Drug uptake,Blood [36],1.46 % ID/g
same,Drug uptake,Blood [37],0.49 % ID/g
same,Drug uptake,Pancreas [38],0.76 % ID/g
same,Drug uptake,Lung [39],14.29 % ID/g
same,Drug uptake,Stomach [40],0.99 %ID
same,Drug uptake,Stomach [41],6.58 %ID
same,Drug uptake,Kidney [42],3.58 % ID/g
COc1ccc2nc3cc([125I])ccc3c(N(C)C)c2c1,Drug uptake,Liver [2],10.85 % ID/g
same,Drug uptake,Lung [3],46.47 % ID/g
same,Drug uptake,Pancreas [4],6.5 % ID/g
same,Drug uptake,Intestine [5],2.22 % ID/g
same,Drug uptake,Kidney [6],21.56 % ID/g
same,Drug uptake,Pancreas [7],5.21 % ID/g
same,Drug uptake,Heart [8],9.08 % ID/g
same,Drug uptake,Spleen [9],6.94 % ID/g
same,Drug uptake,Stomach [10],2.21 %ID
same,Drug uptake,Heart [11],4.33 % ID/g
same,logD,[12],2.19
same,Drug uptake,Liver [13],11.77 % ID/g
same,Drug uptake,Kidney [14],18.16 % ID/g
same,Drug uptake,Spleen [15],11.22 % ID/g
same,Drug uptake,Brain [16],0.23 % ID/g
same,Drug uptake,Liver [17],16.43 % ID/g
same,Drug uptake,Spleen [18],9.65 % ID/g
same,Drug uptake,Heart [19],11.2 % ID/g
same,Drug uptake,Lung [20],79.34 % ID/g
same,Drug uptake,Intestine [21],3.13 % ID/g
same,Drug uptake,Heart [22],16.28 % ID/g
same,Drug uptake,Lung [23],21.84 % ID/g
same,Drug uptake,Spleen [24],14.49 % ID/g
same,Drug uptake,Kidney [25],16.71 % ID/g
same,Drug uptake,Brain [26],0.33 % ID/g
same,Drug uptake,Brain [27],0.28 % ID/g
same,Drug uptake,Intestine [28],6.5 % ID/g
same,Drug uptake,Blood [29],1.97 % ID/g
same,Drug uptake,Pancreas [30],7.85 % ID/g
same,Drug uptake,Stomach [31],1.4 %ID
same,Drug uptake,Intestine [32],5.33 % ID/g
same,Drug uptake,Liver [33],12.55 % ID/g
same,Drug uptake,Blood [34],4.76 % ID/g
same,Drug uptake,Brain [35],0.26 % ID/g
same,Drug uptake,Blood [36],1.26 % ID/g
same,Drug uptake,Blood [37],0.64 % ID/g
same,Drug uptake,Pancreas [38],9.81 % ID/g
same,Drug uptake,Lung [39],57.02 % ID/g
same,Drug uptake,Stomach [40],1.37 %ID
same,Drug uptake,Stomach [41],2.18 %ID
same,Drug uptake,Kidney [42],16.34 % ID/g
COc1ccc2nc3cc(I)ccc3c(N(C)C)c2c1,Ki,[1],121 nM
COc1c2ccccc2nc2cc(I)ccc12,Ki,[1],> 10000 nM
COc1c2ccc(I)cc2nc2ccc(N(C)C)cc12,Ki,[1],30 nM
